Experiment [1] has as its system Hepatitis C virus. The experiment in a line: Inhibition of RNA copy numbers in HCV 1b-N replicon cells with NS5B M414T mutant at EC50 after 4 days. Format: functional, Hepacivirus hominis, genotype 1b strain N. On the set-up: scale not given: the % may be the effect or the level left. The method in brief: (§1)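 1b-N replicon cells treated with compound for 4 days, with a no-compound control. Total RNA was extracted and HCV RNA copy number quantified by TaqMan real-time RT-PCR, normalised per 1 pg total RNA.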
A general note: A replicon is a self-replicating genome or part of one, used to study replication in cells.

In experiment [2] the test system is Hepatitis C virus. The experiment in a line: Inhibition of RNA copy numbers in HCV 1b-N replicon cells with NS5B M414T mutant at 10 times EC50 after 4 days. Format: functional, Hepacivirus hominis, genotype 1b strain N. Details: scale not given: the % may be the effect or the level left. The method, boiled down:
as §1

Experiment [3] concerns Hepatitis C virus. Nature of the experiment: Inhibition of RNA copy numbers in HCV 1b-N replicon cells with NS5B M414T mutant at 100 times EC50 after 4 days. Details: scale not given: the % may be the effect or the level left. It is filed as functional, Hepacivirus hominis, genotype 1b strain N. The method, boiled down:
as §1

The test system of experiment [4] is Hepatitis C virus. Nature of the experiment: Decrease in NS5B M414T mutant in HCV 1b-N replicon cells treated with 70 nM assessed as mutant level after drug withdrawal on day 4 and measured at day 18 and 28. Format: functional, Hepacivirus hominis, genotype 1b strain N. On the set-up: scale not given: the % may be the effect or the level left. The method, boiled down:
(§2)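 Replicon cells, 2 × 10⁵ per 10-cm dish, received inhibitor for 4 days, then drug was removed and culture continued to day 28, splitting 1:10 at 90% confluence. Cells were trypsinised and PBS-washed before RNA extraction. %M414T was measured by RT, first-round PCR, then allele-specific SYBR green real-time PCR as 100 × M414T/(M414T + wild-type copies), mean of three experiments.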

In experiment [5] the test system is Hepatitis C virus. Nature of the experiment: Decrease in NS5B M414T mutant in HCV 1b-N replicon cells treated with 70 nM assessed as mutant level after drug withdrawal on day 4 and measured at day 10. Details: scale not given: the % may be the effect or the level left. It is filed as functional, Hepacivirus hominis, genotype 1b strain N. The method in brief:
as §2

Experiment [6] concerns Hepatitis C virus. Nature of the experiment: Increase in NS5B M414T mutant levels in HCV 1b-N replicon cells at 7000 nM after 3 days relative to baseline. Format: functional, Hepacivirus hominis, genotype 1b strain N. The method in brief:
(§3)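 1b-N replicon cells, 2 × 10⁴ per well, were exposed to inhibitor for up to 4 days, PBS-washed, and total RNA extracted. RNA was reverse transcribed at 50°C for 50 min, then NS5B was amplified by first-round PCR for 25 cycles. Allele-specific SYBR green real-time PCR used M414-wild-type or T-specific antisense primers. %M414T = 100 × M414T/(M414T + wild-type copies), mean of three experiments.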

The subject of experiment [7] is Hepatitis C virus. Nature of the experiment: Increase in NS5B M414T mutant levels in HCV 1b-N replicon cells at 700 nM after 3 days relative to baseline. It is filed as functional, Hepacivirus hominis, genotype 1b strain N. The method in brief:
as §3

Experiment [8] concerns Hepatitis C virus. Nature of the experiment: Increase in NS5B M414T mutant levels in HCV 1b-N replicon cells at 70 nM after 3 days relative to baseline. Format: functional, Hepacivirus hominis, genotype 1b strain N. The method in brief: as §3
Experiment [9] has as its system Hepatitis C virus. The experiment in a line: Increase in NS5B M414T mutant levels in HCV 1b-N replicon cells at 7000 nM after 2 days relative to baseline. It is filed as functional, Hepacivirus hominis, genotype 1b strain N. The method in brief: as §3
The test system of experiment [10] is Hepatitis C virus. The experiment in a line: Increase in NS5B M414T mutant levels in HCV 1b-N replicon cells at 700 nM after 2 days relative to baseline. Format: functional, Hepacivirus hominis, genotype 1b strain N. The method in brief: as §3
Experiment [11] concerns Hepatitis C virus. Nature of the experiment: Increase in NS5B M414T mutant levels in HCV 1b-N replicon cells at 70 nM after 2 days relative to baseline. Format: functional, Hepacivirus hominis, genotype 1b strain N. The method in brief:
as §3

For experiment [12], the system named is Hepatitis C virus. The experiment in a line: Increase in NS5B M414T mutant levels in HCV 1b-N replicon cells at 700 nM after 4 days relative to baseline. Format: functional, Hepacivirus hominis, genotype 1b strain N. The method, boiled down:
as §3

In experiment [13] the test system is Hepatitis C virus. The experiment in a line: Increase in NS5B M414T mutant levels in HCV 1b-N replicon cells at 7000 nM after 4 days relative to baseline. It is filed as functional, Hepacivirus hominis, genotype 1b strain N. The method in brief: as §3
For experiment [14], the system named is Hepatitis C virus. The experiment in a line: Increase in NS5B M414T mutant levels in HCV 1b-N replicon cells at 70 nM after 4 days relative to baseline. Format: functional, Hepacivirus hominis, genotype 1b strain N. The method in brief:
as §3

Experiment [15] deals with Hepatitis C virus. The experiment in a line: Antiviral activity against HCV 1b-N. It is filed as functional, organism-based, Hepacivirus hominis. The settings on record: genotype 1b strain N. The method in brief:
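1b-N subgenomic replicon cells, grown in DMEM with 10% FBS, blasticidin and G418, seeded at 4,000 cells/well with eight serial compound dilutions. Replicon RNA copy number was quantified by TaqMan real-time RT-PCR, and EC50 was taken as the concentration giving 50% inhibition of copy number.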

The test system of experiment [16] is Hepatitis C virus. The experiment in a line: Decrease in NS5B M414T mutant in HCV 1b-N replicon cells treated with 700 nM assessed as mutant level after drug withdrawal on day 4 and measured at day 10. Details: scale not given: the % may be the effect or the level left. It is filed as functional, Hepacivirus hominis, genotype 1b strain N. The method in brief:
as §2

The subject of experiment [17] is Hepatitis C virus. Nature of the experiment: Decrease in NS5B M414T mutant in HCV 1b-N replicon cells treated with 700 nM assessed as mutant level after drug withdrawal on day 4 and measured upto day 28. It is filed as functional, organism-based. The settings on record: Hepacivirus hominis; genotype 1b strain N. The method in brief: as §2
For experiment [18], the system named is Hepatitis C virus. The experiment in a line: Decrease in NS5B M414T mutant in HCV 1b-N replicon cells treated with 7000 nM assessed as mutant level after drug withdrawal on day 4 and measured upto day 28. The settings on record: Hepacivirus hominis; genotype 1b strain N. It is filed as functional, organism-based. The method in brief:
as §2

Molecules are shown by their SMILES. The source made the active and inactive calls. The rule behind the calls is not given here.

The term EC50 denotes the concentration at which the effect is half-maximal.

Turning to `NC(=O)COc1ccc2c(c1)S(=O)(=O)N=C(c1c(O)c3ccccc3n(NC3CCC3)c1=O)N2`, the Activity came to 58% in experiment [1]; 93% in experiment [2]; 99% in experiment [3]; 0.3% in experiment [4]; 0.9% in [5]; 56% in [6]. Moreover, the Activity stood at 28% in [7]; 2.5% in experiment [8]; 12.6% in experiment [9]; 4% in [10]; 0.8% in [11]; 26% in [12]. Further, the Activity is 60% in [13], 2.5% in experiment [14] and 4% in [16]. Also, the EC50 in experiment [15] came to 70 nM. Further, the outcome in [17] and in [18] was inactive.

`COc1ccc2c(O[C@@H]3C[C@H]4C(=O)N[C@]5(C(=O)O)C[C@H]5/C=C\CCCCC[C@H](NC(=O)OC5CCCC5)C(=O)N4C3)cc(-c3csc(NC(C)C)n3)nc2c1` [CILUPREVIR]: the Activity in experiment [1] is 37%; in experiment [2] it was 99%; in experiment [3], 99%. The EC50 in experiment [15] is 4 nM.

The values are drawn from ChEMBL document CHEMBL1143825, “Evolution of resistant M414T mutants among hepatitis C virus replicon cells treated with polymerase inhibitor A-782759” (Antimicrob Agents Chemother, 2007).
